# A selection: hits, their analogues and other compounds. The true share with any hit is near 1.3%.
# PKD1 kinase inh – PKD1 (human) kinase inhibition; PKD1 kinase fluorescence polarization assay; actives 0.056% (n = 200,000); Q15139; inhibition, % (no concentration beside the values); AID 797; in the data active = inhibition above about 50%
# Hck-Nef inh – blocks Nef-activated human Hck kinase; actives 0.68% (n = 220,000); Recombinant Hck-YEEI plus Nef, Z-Lyte FRET kinase assay; inhibition, % at 20 µM; P08631; AID 463187;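 active = Hck-Nef kinase inhibition above about 50%, limit read from the data; inactive = inhibition below that limit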;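 note: 0% = DMSO with Hck plus Nef and 100% = Hck alone without Nef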
# TAG inh – inhibitors of triacylglycerol accumulation. H9c2 cells, Nile Red lipid (TAG) fluorescence; cells loaded with 200 µM oleic acid. inhibition, % at 12.5 µM. actives 0.66% (n = 230,000);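 active = pattern-corrected inhibition of lipid staining of at least 50% with the nuclear-stain viability signal not falling by more than 50%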;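 note: 0% = DMSO wells and 100% = triacsin C control wells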
# Mdm2 ligase inh – inhibitors of human Mdm2 E3 ubiquitin ligase; AID 1230; Q00987; actives 0.11% (n = 210,000); cell-based MDM2 ubiquitination luciferase reporter, 2 h; 0 = plate control, 100 = twice control, blank-subtracted; signal enhancement, % at 5 µM;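 active = signal enhancement of 30% or more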;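 note: luminescence tracks abundance of the self-degrading MDM2-luciferase fusion protein; higher signal means inhibition of MDM2 E3 ligase activity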
#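 Material: Stable MDM2–luciferase fusion reporter cells | Amount: 2000 cells seeded into each well | Dosing: One concentration, 5 µM, with 0.2% DMSO | Incubation: 4 h cell settling then 2 h compound exposure, 37 °C | Measured by: Luciferase luminescence | Read-out basis: % enhancement relative to plate controls after blank subtraction | Benchmarks: Control and blank well means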
# PERK inh – blocks human PERK kinase. CHO PERK-DD fusion, SEAP luminescence translation reporter. Q9NZJ5. actives 0.17% (n = 220,000). inhibition, % at 5.6 µM;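 active = inhibition above the mean inhibition of all tested compounds plus 3 SD, set separately per screening campaign, cut at about 2.9% in these data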;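 note: PERK kinase domain activated by AP20187 dimerizer at 100 nM; 0% = DMSO with dimerizer and 100% = rapamycin at 8.4 µM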
# Rad51 HR inh – Rad51 (human) homologous recombination inhibition | hRad51 DNA strand exchange, fluorescence dequenching | inhibition, % at 10 µM | actives 0.085% (n = 200,000) | AID 1385;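 active = inhibition above 40% at the single screening dose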;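 note: 0% = DMSO control wells and 100% = blanks with heterologous ssDNA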
# Target sequence (Q06609 whole entry, looked up): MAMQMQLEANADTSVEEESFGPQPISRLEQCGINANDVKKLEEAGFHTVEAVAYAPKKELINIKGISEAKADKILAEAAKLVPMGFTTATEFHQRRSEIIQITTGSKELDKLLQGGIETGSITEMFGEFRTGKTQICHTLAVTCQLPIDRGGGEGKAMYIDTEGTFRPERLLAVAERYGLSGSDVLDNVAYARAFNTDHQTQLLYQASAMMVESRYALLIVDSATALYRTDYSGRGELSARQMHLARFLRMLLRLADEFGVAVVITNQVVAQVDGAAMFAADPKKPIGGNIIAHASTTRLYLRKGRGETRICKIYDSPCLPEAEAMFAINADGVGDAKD
#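 Assay system: Human Rad51 nucleoprotein filaments preassembled on unlabelled ssDNA | Reagent: Donor/quencher-labelled 47-bp dsDNA substrate | Doses: One concentration, 10 µM final | Times: 37 °C 15-min filament assembly, 30-min compound preincubation, 15-min exchange | Technique: Fluorescein emission 520 nm, excitation 485 nm | Benchmarks: Plate control and blank wells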
# TAG conf – confirmation of triacylglycerol accumulation inhibitors; inhibition, % at 12.5 µM; H9c2 lipid accumulation, Nile Red fluorescence; cells loaded with 200 µM oleic acid; actives 71% (n = 990); shares compounds with TAG inh;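 active = mean inhibition across replicates of 40% or more; inactive = mean inhibition below 40%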;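 note: plate controls were DMSO only wells for no effect and Triacsin C treated wells for full effect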
# The depositor's hits bear a star; x = not tested or not shown.
SMILES,PKD1 kinase inh,Hck-Nef inh,TAG inh,Mdm2 ligase inh,PERK inh,Rad51 HR inh,TAG conf
O=C(N/N=C/c1ccccc1)c1cccc2ccccc12,x,x,3,x,x,x,x
O=C(CCC(=O)N1CCOc2ccc(Cl)cc21)NCCCN1CCC(Cc2ccccc2)CC1,x,x,90*,x,x,x,62*
C#CCN(C[C@@H]1[C@@H](OC(=O)NCC2CCCCC2)[C@@H](OC(=O)NCC2CCCCC2)CN(C(=O)OC(C)C)N1C(=O)OC(C)C)S(=O)(=O)c1ccc(C)cc1,x,x,51*,x,x,x,61*
Cc1cccc(NC(=O)c2ccc([N+](=O)[O-])o2)c1C,-1,-6,71*,-6,0,-2,62*
C#CCN(C[C@H]1[C@H](OC(=O)NCCCCCC)[C@H](OC(=O)NCCCCCC)C[C@@H](C(=O)OC)[C@H]1C(=O)OC)S(=O)(=O)c1ccc(C)cc1,x,x,80*,x,x,x,88*
Cc1[nH]c2ccccc2c1/C=N/Nc1nc(Nc2ccc(F)cc2)nc(N2CCOCC2)n1,-14,4,76*,-3,0,-7,86*
CCOC(=O)C1=C(C)NC(C)=C(C(=O)OCC)C1c1ccc(Br)o1,0,3,x,6,-1,7,x
NC(Cc1ccc(C(F)(F)F)cc1)c1csc(Nc2ccc(C(=O)NCCCO)cn2)n1 (stereo unspecified),x,x,57*,x,x,x,38
O=C(NCCc1ccccc1)C1CCN(C2CCN(C(=O)CC3=CCCCC3)CC2)CC1,-8,5,-15,-4,0,-29,x
Cc1cc(=O)oc(C)c1C(=O)Nc1cccc(F)c1,x,6,51*,-6,0,14,-6
N#CC1=C(N)Oc2cc(N)ccc2C1c1ccc(F)cc1 (stereo unspecified),-5,4,8,-5,0,2,x
CN1CCN(c2ccc(Cl)cc2NC(=O)c2ccc(S(=O)(=O)N(C)C)cc2)CC1,-8,11,52*,8,-2,4,22
COCCNCc1ccccc1[N+](=O)[O-],x,x,-3,x,x,x,x
O=C(NCc1ccc(F)cc1)C1CCN(S(=O)(=O)N2CCOCC2)CC1,1,22,-12,1,1,5,x
COc1ccc(/C=C2/N=C3CCCCCN3C2=O)cc1,-7,12,x,2,1,16,x
O=C(N/N=C/c1ccc(Cl)cc1)c1sccc1OCc1ccc(F)cc1,-2,2,50*,-6,0,-2,54*
O=C(CSc1nc(-c2ccccc2)nc2c1Cc1ccccc1O2)Nc1ccccc1,-6,4,x,-8,1,x,x
N#CC1=C(N)Oc2cc(Nc3ccccc3)ccc2C1c1ccncc1 (stereo unspecified),-6,5,57*,-16,2,-7,83*
COc1cccc(NC(=O)CN(C)C(=O)c2cc(-c3ccccc3)nc3ccc(C)cc23)c1,x,x,30,x,x,x,x
O=C(CN(Cc1ccco1)C(=O)c1cccc(Cl)c1)Nc1c(Cl)cc(Cl)cc1Cl,2,1,53*,-7,0,4,39
COc1cc(OC)cc(-c2c(C#Cc3ccsc3)c3cc(-c4cc(OC)c(OC)c(OC)c4)ccc3n2C)c1,x,x,31,x,x,x,x
O=C(NC(=S)N(Cc1ccccc1)Cc1ccccc1)C1CCCCC1,11,-1,54*,-17,0,1,0
O=S(=O)(Nc1ccc(O)c(NS(=O)(=O)c2ccccc2)c1)c1ccccc1,x,x,-27,x,x,x,x
CCCCCCN(C(=O)CCCCCN1C(=O)NC(c2ccc([N+](=O)[O-])cc2)C(C(=O)OCc2ccccc2)=C1C)C(C(=O)NCCCC)C1CCCCC1 (stereo unspecified),x,x,66*,x,x,x,56*
COc1ccc(-n2c(C)cc(C(=O)CN3C(=O)c4ccccc4C3=O)c2C)cc1,1,3,x,-3,0,1,x
SMILES,PKD1 kinase inh,Hck-Nef inh,TAG inh,Mdm2 ligase inh,PERK inh,Rad51 HR inh,TAG conf
CCCC(=O)Nc1nc2ccc(NC(=O)c3ccccc3F)cc2s1,0,23,52*,-7,2,4,82*
O=C(NCC1CCCO1)c1cccc(S(=O)(=O)N2CCCCC2)c1 (stereo unspecified),x,x,8,x,x,x,x
Cc1ccc(CNC(=O)c2ccc(N3CCC4(CC3)CC(c3ccccc3)=NO4)c(NC(=O)c3cccc(C)c3)c2)cc1,x,x,30,x,x,x,x
Cc1ccc(CNC(=O)CNC(=O)c2c(C)nn(C)c2Cl)cc1,0,4,7,4,-1,-11,x
O=C(NCC(=O)N1CCN(c2ccccc2F)CC1)c1ccc(Br)o1,x,x,1,x,x,x,x
C#CCOCCOCCOCCNc1nc(N2CCN(C(=O)[C@H](CCCCN)n3cc([C@@H](N)CO)nn3)CC2)nc(N2CCN(C(=O)[C@H](CCCCN)n3cc([C@@H](N)CC(C)C)nn3)CC2)n1,x,x,70*,x,x,x,-1
COC(=O)C1=C(C)N(Cc2ccccc2)C(=NCc2ccc(OC)cc2)N[C@H]1c1ccccc1,x,x,56*,x,x,x,17
Cc1ccc(NC(=O)CSc2nnc(C)c(=O)n2N)cc1Cl,x,x,51*,x,x,x,44*
N/C(=N\c1nc2ccccc2o1)NC(=O)c1ccc(F)cc1,-7,0,66*,-11,0,4,45*
CC1(C)CC(=O)C2=C(C1)NC(SCC(=O)Nc1ccccc1)=C(C#N)C21CCCCC1,1,0,58*,-6,0,-4,31
CCOC(=O)CCC(=O)Nc1ccc([N+](=O)[O-])cc1C,-2,17,x,-5,1,1,x
CC(=O)Nc1cc2cc(NS(=O)(=O)c3ccc(Cl)cc3)ccc2oc1=O,x,22,58*,-4,1,13,10
CCOC(=O)C1(C)CCCN(C(=O)c2ccc(OC(F)F)cc2)C1 (stereo unspecified),x,x,-15,x,x,x,x
CCC(C)C(CO)NCCCn1ccc(NC(=O)OCc2ccccc2)nc1=O (stereo unspecified),x,x,16,x,x,x,x
COCCNc1nc(NCc2ccc(NC(C)=O)cc2)c2sc(-c3ccccc3)cc2n1,x,x,53*,x,x,x,123*
